Reference: ChEMBL document CHEMBL1121570, “3-(4-Piperidinylalkyl)indoles, selective inhibitors of neuronal 5-hydroxytryptamine uptake” (J Med Chem, 1980)
pIC50: −log10 of the molar value. The source made the active and inactive calls. No cut-off for these calls is given here.

Tests used:
[1] = target: Sodium-dependent serotonin transporter (Homo sapiens, UniProt P31645); type: functional, organism-based
Mus musculus [2] = test: Potentiation of 5-HTP in mouse after subcutaneous administration.; type: functional, organism-based
Outline: (§1)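 Mice in groups of eight received L-5-HTP 100 mg/kg ip in 0.9% NaCl. Drug was given sc 30 min after 5-HTP. Tremor was rated at 75 min (0 none, 1 moderate, 2 severe). ED50 is the dose giving a mean score of 1, derived from the group global scores.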

Rattus norvegicus [3] = test: Antagonism of tetrabenazine ptosis in rat after oral administration.; type: functional, organism-based
Outline: (§2)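 Rats dosed orally 0.5 h before tetrabenazine (10 mg/kg, sc). Ptosis scored present or absent 1 h later. ED50 taken as the dose preventing ptosis in 50% of animals.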

[4] = target: Sodium-dependent serotonin transporter (Rattus norvegicus, UniProt P31652); test: Inhibition of uptake of 5-HT in rat brain cortex; type: functional, tissue-based
Chain of Sodium-dependent serotonin transporter (Rattus norvegicus, UniProt P31652) (P31652 whole entry): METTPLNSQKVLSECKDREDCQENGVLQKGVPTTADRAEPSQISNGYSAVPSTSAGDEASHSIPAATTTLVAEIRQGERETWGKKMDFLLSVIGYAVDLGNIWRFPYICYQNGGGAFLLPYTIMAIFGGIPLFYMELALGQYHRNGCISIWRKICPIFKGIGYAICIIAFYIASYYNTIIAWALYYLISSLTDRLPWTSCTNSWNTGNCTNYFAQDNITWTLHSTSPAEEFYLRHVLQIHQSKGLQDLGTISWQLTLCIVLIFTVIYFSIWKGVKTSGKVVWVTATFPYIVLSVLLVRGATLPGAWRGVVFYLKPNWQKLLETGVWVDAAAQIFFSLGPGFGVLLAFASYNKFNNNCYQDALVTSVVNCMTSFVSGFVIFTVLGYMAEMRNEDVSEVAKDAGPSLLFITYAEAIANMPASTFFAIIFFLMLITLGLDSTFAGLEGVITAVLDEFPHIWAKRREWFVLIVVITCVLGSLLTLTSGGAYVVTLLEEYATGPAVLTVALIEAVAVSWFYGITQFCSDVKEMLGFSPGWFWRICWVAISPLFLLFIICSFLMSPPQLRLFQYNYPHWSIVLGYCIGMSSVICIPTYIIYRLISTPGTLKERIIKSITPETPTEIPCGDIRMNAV

[5] = target: Sodium-dependent dopamine transporter (Rattus norvegicus, UniProt P23977); test: Inhibition of uptake of dopamine (DA) rat brain striatum; type: functional, tissue-based
Chain of Sodium-dependent dopamine transporter (P23977 whole entry): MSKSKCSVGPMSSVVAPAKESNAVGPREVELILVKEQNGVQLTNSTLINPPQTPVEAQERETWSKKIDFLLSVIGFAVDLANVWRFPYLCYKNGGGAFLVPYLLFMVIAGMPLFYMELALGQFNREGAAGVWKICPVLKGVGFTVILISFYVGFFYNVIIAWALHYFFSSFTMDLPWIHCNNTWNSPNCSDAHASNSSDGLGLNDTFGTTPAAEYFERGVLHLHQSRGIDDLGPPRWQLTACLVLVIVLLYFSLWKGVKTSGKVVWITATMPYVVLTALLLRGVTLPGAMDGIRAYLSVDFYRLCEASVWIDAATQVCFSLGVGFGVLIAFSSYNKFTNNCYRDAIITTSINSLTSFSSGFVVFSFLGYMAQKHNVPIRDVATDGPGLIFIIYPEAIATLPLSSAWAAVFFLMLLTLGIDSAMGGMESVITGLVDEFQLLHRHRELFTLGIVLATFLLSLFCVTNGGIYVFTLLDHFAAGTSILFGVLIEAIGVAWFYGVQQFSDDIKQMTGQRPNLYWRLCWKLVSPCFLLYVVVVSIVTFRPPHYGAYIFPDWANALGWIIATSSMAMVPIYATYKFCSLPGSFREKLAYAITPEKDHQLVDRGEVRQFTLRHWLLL
Outline: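 Brain synaptosomes from immature female rats (19-21 days) were incubated 5 min at 37 °C with labelled amine at 10⁻⁷ M. Four to six drug concentrations were run in duplicate. IC50 is the concentration inhibiting uptake by 50%.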

[6] = target: Norepinephrine transporter (Rattus norvegicus, UniProt Q9WTR4); test: Inhibition of uptake of noradrenaline in rat brain hypothalamus; type: functional, tissue-based
Chain of Norepinephrine transporter (Q9WTR4 whole entry): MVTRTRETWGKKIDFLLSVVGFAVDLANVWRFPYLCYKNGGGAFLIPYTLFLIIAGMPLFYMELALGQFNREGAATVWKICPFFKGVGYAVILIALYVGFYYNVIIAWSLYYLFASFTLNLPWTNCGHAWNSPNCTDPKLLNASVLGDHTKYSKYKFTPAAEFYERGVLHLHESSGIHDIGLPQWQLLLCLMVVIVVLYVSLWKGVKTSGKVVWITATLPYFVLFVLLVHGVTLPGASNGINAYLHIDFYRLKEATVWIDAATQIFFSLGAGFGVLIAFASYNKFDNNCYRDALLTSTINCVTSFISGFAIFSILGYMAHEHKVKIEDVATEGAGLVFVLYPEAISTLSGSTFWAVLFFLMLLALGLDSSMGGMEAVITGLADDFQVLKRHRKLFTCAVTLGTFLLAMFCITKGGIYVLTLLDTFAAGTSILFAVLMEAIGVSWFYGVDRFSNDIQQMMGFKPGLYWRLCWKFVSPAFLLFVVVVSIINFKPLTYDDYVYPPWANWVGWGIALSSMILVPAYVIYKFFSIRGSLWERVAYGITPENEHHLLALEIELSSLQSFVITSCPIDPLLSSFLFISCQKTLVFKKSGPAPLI
Outline: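 Brain synaptosomes from immature female rats (19-21 days) were incubated 5 min at 37 °C with labelled amine at 10⁻⁷ M. Four to six drug concentrations were run in duplicate.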

Mus musculus [7] = test: Compound was tested for potentiation of 5-HTP in mouse after subcutaneous administration; Inactive at the dose 3 mg/kg; type: functional, organism-based; parameters: dose 3 mg/kg
Outline: as §1

Rattus norvegicus [8] = test: Antagonism of tetrabenazine ptosis in rat after oral administration; Inactive at the dose 10 mg/kg; type: functional, organism-based; parameters: dose 10 mg/kg
Outline: as §2

Mus musculus [9] = test: Compound was tested for potentiation of 5-HTP in mouse after subcutaneous administration; type: functional; settings: sc
Outline: as §1

Rattus norvegicus [10] = test: Antagonism of tetrabenazine ptosis in rat after oral administration; type: functional
Outline: as §2

Mus musculus [11] = test: Compound was tested for potentiation of 5-HTP in mouse after subcutaneous administration; Inactive at 25 mg/kg; type: functional, organism-based; parameters: dose 25 mg/kg
Outline: as §1

Chain of Sodium-dependent serotonin transporter (Homo sapiens, UniProt P31645) (P31645 whole entry): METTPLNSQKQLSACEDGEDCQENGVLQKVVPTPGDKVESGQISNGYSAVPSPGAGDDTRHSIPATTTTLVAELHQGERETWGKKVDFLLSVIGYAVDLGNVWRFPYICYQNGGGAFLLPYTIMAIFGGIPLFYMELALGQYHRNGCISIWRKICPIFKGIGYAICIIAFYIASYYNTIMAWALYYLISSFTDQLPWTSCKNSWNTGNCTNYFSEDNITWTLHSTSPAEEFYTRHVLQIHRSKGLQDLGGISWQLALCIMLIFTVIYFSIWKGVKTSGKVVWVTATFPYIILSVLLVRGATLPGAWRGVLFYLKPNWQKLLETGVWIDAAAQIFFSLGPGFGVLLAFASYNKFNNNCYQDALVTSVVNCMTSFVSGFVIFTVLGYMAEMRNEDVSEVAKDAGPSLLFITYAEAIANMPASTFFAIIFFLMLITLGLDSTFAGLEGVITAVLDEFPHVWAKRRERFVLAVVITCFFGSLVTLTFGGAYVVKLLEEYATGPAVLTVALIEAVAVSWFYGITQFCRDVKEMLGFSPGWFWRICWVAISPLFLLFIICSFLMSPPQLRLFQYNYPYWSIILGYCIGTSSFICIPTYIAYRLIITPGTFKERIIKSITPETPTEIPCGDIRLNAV

SMILES	pIC50 [1]	ED50 (Mus musculus [2])	AD50 (Rattus norvegicus [3])	pIC50 [4]	pIC50 [5]	pIC50 [6]	ED50 (Mus musculus [7])	AD50 (Rattus norvegicus [8])	ED50 (Mus musculus [9])	AD50 (Rattus norvegicus [10])	ED50 (Mus musculus [11])
CN1CCC(CCc2cn(C)c3ccccc23)CC1	< 6.00	inactive	inactive	5.77	< 4.00	< 5.00					
Clc1ccc2[nH]cc(CC3CCNCC3)c2c1	< 6.00			6.15	4.92	5.74	inactive	inactive			
COc1ccc2[nH]cc(CCC3CCNCC3)c2c1	< 6.00	inactive	inactive	6.85	4.70	5.52					
Oc1ccc2c(CCC3CCNCC3)c[nH]c2c1	< 6.00	inactive	inactive	5.82	6.82	6.22					
Oc1ccc2[nH]cc(CCC3CCNCC3)c2c1	7.70	inactive	inactive	6.22	5.57	6.00					
c1ccc2c(CCCC3CCNCC3)c[nH]c2c1	7.22			7.40	5.52	6.30			8 mg/kg	56 mg/kg	
Cn1cc(CCC2CCNCC2)c2ccccc21	6.40		inactive	6.40	4.52	5.89					inactive
CN(C)CCCN1c2ccccc2CCc2ccc(Cl)cc21 [CLOMIPRAMINE]					6.00				6.5 mg/kg	45 mg/kg	
COc1ccc2[nH]cc(CC3CCNCC3)c2c1	< 6.00	inactive	inactive	6.00	< 4.00	5.05					
Fc1ccc2[nH]cc(CC3CCNCC3)c2c1	6.77				5.15	6.00			32 mg/kg	100 mg/kg	
Clc1ccc2[nH]cc(CCC3CCNCC3)c2c1	6.66	inactive	inactive	6.89	5.82	6.19					
CN1CCC(CCc2c[nH]c3ccccc23)CC1	< 6.00	inactive	inactive	6.35	5.19	4.40					
Brc1ccc2[nH]cc(CC3CCNCC3)c2c1	6.00			6.15	5.10	6.22	inactive			10 mg/kg	
c1ccc(Cn2cc(CCC3CCNCC3)c3ccccc32)cc1	< 6.00	inactive	inactive	5.72	6.52	5.30					
c1ccc(-c2[nH]c3ccccc3c2CCC2CCNCC2)cc1	< 6.00	inactive	inactive	5.66	5.46	5.82					
O=C(O)/C=C/C(=O)O.c1ccc(-n2cc(CCC3CCNCC3)c3ccccc32)cc1	< 6.00	inactive		6.00	4.70	6.40				> 100 mg/kg	
Cc1[nH]c2ccccc2c1CCC1CCNCC1	< 6.00	inactive		5.60	4.64	5.19				>100 mg/kg	
c1ccc2c(CC3CCNCC3)c[nH]c2c1	6.26		inactive	7.30	4.70	5.82			10 mg/kg		
c1ccc2c(CCC3CCNCC3)c[nH]c2c1 [INDALPINE]	7.52			8.00	4.74	5.80			4 mg/kg		
